The text below walks through data of PubChem BioAssay.

Experiment [1] is described as follows: nonspecific flux increase, KCNQ1-free cells – parental CHO cells, counter-screen for KCNQ1 potentiator project (AID 493006).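 As to activation: fluorescence ratio of max minus min over baseline after K+ and Tl+ depolarization.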 As to conditions: parental CHO-K1 cells, FluxOR thallium flux, at 10 µM; hits give high values. Put shortly: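 Material: parental CHO-K1 cells, FluxOR dye-loaded; Also added: Potassium/thallium depolarization pulse; Schedule: overnight 37 °C plating, 90 min dye, 20 min dark compound; Signal: kinetic FluxOR fluorescence, 10 s baseline, 110 s after stimulus.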
(A counterscreen serves to expose hits that act by an unwanted route or on another target.)

The target in experiment [2] is Potassium voltage-gated channel subfamily KQT member 1 (Homo sapiens) (UniProt P51787). Description: enhancement of KCNQ1 channel thallium flux – FluxOR thallium flux, CHO cells, duplicates, confirmation (AID 493007;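 active = potentiation averaged over duplicate wells exceeding buffer-only control mean by more than 3 SD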;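 as to outcome: cells depolarized by a potassium plus thallium sulfate stimulus after compound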). The note with it: KCNQ1 cell line, FluxOR thallium flux fluorescence, at 10 µM; hits give high values, % of reference activator effect, buffer zero. Put shortly: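 System: KCNQ1-expressing CHO cell line; technique: kinetic thallium influx fluorescence with FluxOR dye, 10 s baseline, 110 s post-stimulus; timing: dye 90 min then compound 20 min, both at room temperature; controls: buffer-only wells as 0% and R-L3 activator as 100%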

The target of experiment [3] is Potassium voltage-gated channel subfamily KQT member 2 (Rattus norvegicus) (UniProt O88943). Description: KCNQ2 thallium flux enhancement – KCNQ2-CHO-K1 cells, selectivity assay for KCNQ1 potentiator project (AID 493009;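 active = mean duplicate potentiation above the buffer control mean plus 5 SD of buffer wells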;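 also: assay conditions were tuned for KCNQ1 rather than KCNQ2 modulators; signal is max minus min fluorescence divided by baseline after thallium stimulus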). The note with it: FluxOR thallium flux fluorescence, at 10 µM; hits give high values, scaled: buffer 0, activator control 100.
Experiment [4] addresses Potassium voltage-gated channel subfamily KQT member 1 (Homo sapiens) (UniProt P51787). Nature of the experiment: KCNQ1 activators by electrophysiology – IonWorks patch clamp, KCNQ1-CHO cells, orthogonal assay for KCNQ1 potentiator project, confirmation (AID 493184;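 active = current rise at least 3 SD above the untreated control mean in each of two repeat wells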). As to conditions: automated patch clamp current, at 10 µM; hits give high values. The method, boiled down:
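Test system: KCNQ1-expressing CHO cells. Medium: pH 7.4 external bath. Probe or stimulus: voltage step from -90 mV holding to +40 mV, 2,000 ms. Compound: 10 µM final, single point. Detection: automated perforated-patch electrophysiology. Read-out: percent current increase versus pre-compound level. Repeats: two replicates.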

The source made the active and inactive calls.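 The calls were made as follows, unless noted: active = duplicate-averaged activation above buffer control mean plus 5 SD of those controls; inactive = the rest.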

Chain of Potassium voltage-gated channel subfamily KQT member 1 (Homo sapiens) (P51787 whole entry, looked up): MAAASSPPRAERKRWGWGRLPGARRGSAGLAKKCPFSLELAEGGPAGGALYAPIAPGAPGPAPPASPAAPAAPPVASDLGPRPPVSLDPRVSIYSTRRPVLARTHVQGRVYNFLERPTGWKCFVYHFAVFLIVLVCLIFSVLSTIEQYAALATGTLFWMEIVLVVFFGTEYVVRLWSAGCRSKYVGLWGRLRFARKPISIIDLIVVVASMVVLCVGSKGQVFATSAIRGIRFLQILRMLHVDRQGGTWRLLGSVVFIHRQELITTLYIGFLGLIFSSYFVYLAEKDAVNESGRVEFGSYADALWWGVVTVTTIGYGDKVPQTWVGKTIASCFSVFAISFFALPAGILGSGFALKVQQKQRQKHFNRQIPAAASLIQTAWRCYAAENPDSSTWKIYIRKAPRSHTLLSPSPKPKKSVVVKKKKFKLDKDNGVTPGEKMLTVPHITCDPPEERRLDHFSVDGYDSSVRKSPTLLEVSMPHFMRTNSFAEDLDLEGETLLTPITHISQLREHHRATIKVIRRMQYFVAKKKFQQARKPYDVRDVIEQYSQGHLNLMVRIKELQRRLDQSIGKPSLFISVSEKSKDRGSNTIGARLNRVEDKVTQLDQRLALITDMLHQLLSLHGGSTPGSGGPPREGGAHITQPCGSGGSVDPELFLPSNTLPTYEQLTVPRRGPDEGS
Chain of Potassium voltage-gated channel subfamily KQT member 2 (Rattus norvegicus) (O88943 whole entry, looked up): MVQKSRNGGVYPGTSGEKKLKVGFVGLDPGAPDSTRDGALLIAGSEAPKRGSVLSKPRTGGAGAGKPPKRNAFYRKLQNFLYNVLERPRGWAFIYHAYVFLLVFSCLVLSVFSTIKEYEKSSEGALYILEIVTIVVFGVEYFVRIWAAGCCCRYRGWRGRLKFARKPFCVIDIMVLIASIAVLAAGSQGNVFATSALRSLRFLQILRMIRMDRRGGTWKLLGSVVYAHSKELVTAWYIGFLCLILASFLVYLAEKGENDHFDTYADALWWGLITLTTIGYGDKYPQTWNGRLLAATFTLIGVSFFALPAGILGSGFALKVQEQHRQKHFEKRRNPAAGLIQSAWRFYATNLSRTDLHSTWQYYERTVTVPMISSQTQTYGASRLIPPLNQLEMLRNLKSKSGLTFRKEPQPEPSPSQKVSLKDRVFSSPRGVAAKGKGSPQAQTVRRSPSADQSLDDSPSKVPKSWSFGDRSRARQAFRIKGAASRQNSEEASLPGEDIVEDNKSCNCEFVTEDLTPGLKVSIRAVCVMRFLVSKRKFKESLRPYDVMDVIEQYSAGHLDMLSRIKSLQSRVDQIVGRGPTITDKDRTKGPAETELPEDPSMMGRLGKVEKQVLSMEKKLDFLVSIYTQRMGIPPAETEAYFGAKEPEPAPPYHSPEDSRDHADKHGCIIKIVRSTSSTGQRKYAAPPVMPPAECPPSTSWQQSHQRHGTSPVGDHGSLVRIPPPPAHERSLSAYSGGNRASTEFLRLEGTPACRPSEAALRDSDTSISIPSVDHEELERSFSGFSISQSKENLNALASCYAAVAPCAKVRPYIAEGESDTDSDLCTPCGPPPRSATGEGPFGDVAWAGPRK

As for `Cc1ccc(C(=O)CC(=O)c2cccc(F)c2)c(O)c1`, the activation in experiment [1] is 156% (active). In addition, the values for the potentiation in experiment [2] and in experiment [3] were 35% (active) and 150% (active), respectively. Moreover, in experiment [4], the outcome was inactive.

Consider `N#CC(c1cccc(Cl)c1)c1ccc2c(C(F)(F)F)cc(C(F)(F)F)nc2n1` (stereo not given), for which, in experiment [1], the activation is 144% (active). The potentiation in experiment [2] is 234% (active); in experiment [3], 298% (active). The result in experiment [4] was inactive.

On to `Cc1sc(-n2c(C)cc(/C=N/n3cnnc3)c2C)c(C#N)c1C`, for which the outcome in experiment [1], in experiment [3] and in experiment [4] was inactive. The potentiation in experiment [2] is 17.5% (active).

For `O=[N+]([O-])c1cccc(-c2ccc3nnc(SCc4ccccn4)n3n2)c1`, the outcome in experiment [1], in experiment [2], in experiment [3] and in experiment [4] was inactive.

`CCn1ncc(CN2CCC(C(=O)Nc3cccc(-c4cccc(F)c4)c3)CC2)c1C`: the result in experiment [1], in experiment [2], in experiment [3] and in experiment [4] was inactive.

Take `CCN(CC)c1ccc(NC(=S)NC(=O)c2ccco2)cc1`: the activation in experiment [1] is 263% (active). Further, the values for the potentiation in experiment [2] and in experiment [3] were 104% (active) and 322% (active), respectively. The outcome in experiment [4] was inactive.

For `CCOC(=O)c1sc(NC(=O)c2ccncc2)nc1C`, the activation in experiment [1] is 161% (active). In addition, the results for the potentiation in experiment [2] and in experiment [3] were 54% (active) and 166% (active), respectively. The result in experiment [4] was inactive.

`Cc1cccc(C)c1NC(=S)NC(=O)c1ccc(Br)o1`: the activation in experiment [1] is 394% (active). Further, the potentiation was 122% (active) in experiment [2] and 412% (active) in experiment [3]. In experiment [4], the result was inactive.

Take `S=c1nc(-c2ccccc2)[nH]c2ccccc12`: the activation in experiment [1] was 316% (active). Moreover, the potentiation in experiment [2] is 110% (active); in experiment [3], 294% (active). Moreover, the outcome in experiment [4] was inactive.

For the compound `Cc1ccccc1Cn1c(O)c(N=NC(=S)Nc2ccccc2F)c2ccccc21`, the result in experiment [1], in experiment [3] and in experiment [4] was inactive. Moreover, the potentiation in experiment [2] was 36% (active).

Turning to `NC(=O)c1cccc(N=Cc2cc(Cl)cc(Cl)c2O)c1`, the activation in experiment [1] is 178% (active). In addition, the values for the potentiation in experiment [2] and in experiment [3] were 25% (active) and 154% (active), respectively. For the same compound, in experiment [4], the outcome was inactive.

Consider `CCCCn1c(NS(=O)(=O)c2ccc(C)cc2)c(S(=O)(=O)c2ccccc2)c2nc3ccccc3nc21`, for which the outcome in experiment [1], in experiment [2], in experiment [3] and in experiment [4] was inactive.

As for `Cc1ccc(/C=N/Nc2nc(C(C)(C)C)cs2)o1`, the result in experiment [1], in experiment [2], in experiment [3] and in experiment [4] was inactive.

In the case of `CCn1c(=S)[nH]c2sc3c(c2c1=O)CCCC3`, the activation in experiment [1] was 338% (active). The potentiation is 149% (active) in experiment [2] and 383% (active) in experiment [3]. In addition, the result in experiment [4] was inactive.

For the compound `O=C(C1CCN(Cc2ccccc2)CC1)N1CCN(C/C=C/c2ccccc2)CC1`, the outcome in experiment [1], in experiment [2], in experiment [3] and in experiment [4] was inactive.

As for `Cc1c(/C=N\NC(=O)c2ccc(F)cc2)cnn1C`, the outcome in experiment [1], in experiment [2], in experiment [3] and in experiment [4] was inactive.

On to `O=C1CC(c2cccs2)Cc2nc(NC(=O)C3CC3)ncc21` (stereo not given), for which the result in experiment [1], in experiment [2], in experiment [3] and in experiment [4] was inactive.

For the compound `Cc1[nH]c(=S)sc1Cc1ccc(F)cc1`, the activation in experiment [1] is 286% (active). For the same compound, the results for the potentiation in experiment [2] and in experiment [3] were 101% (active) and 300% (active), respectively. Moreover, in experiment [4], the outcome was inactive.

For the compound `CCc1nnc(NC(=O)c2ccc(S(=O)(=O)N(CC)Cc3ccccc3)cc2)o1`, in experiment [1], the activation is 254% (active). The potentiation in experiment [2] is 107% (active); in experiment [3], 270% (active). The result in experiment [4] was inactive.

Regarding `C/C(=N\NC(=O)c1cc2ccccc2cc1O)c1ccc(C)o1`, the activation in experiment [1] is 238% (active). The potentiation was 114% (active) in experiment [2] and 264% (active) in experiment [3]. In addition, the outcome in experiment [4] was inactive.

Regarding `CC(C)CCn1c(=O)c2ccccc2n2c(=S)[nH]nc12`, the result in experiment [1], in experiment [2], in experiment [3] and in experiment [4] was inactive.

As for `COc1cccc(NC(=O)NCC2CCN(Cc3ccc(F)cc3)CC2)c1`, the outcome in experiment [1], in experiment [2], in experiment [3] and in experiment [4] was inactive.

Consider `O=c1ccc(-c2ccc(S(=O)(=O)Nc3ccccc3)o2)n[nH]1`, for which the result in experiment [1], in experiment [2], in experiment [3] and in experiment [4] was inactive.

As to `CCOc1ncccc1C(=O)OCc1ccc(C#N)cc1`, the activation in experiment [1] is 286% (active). The potentiation in experiment [2] was 114% (active); in experiment [3], 392% (active). Besides, the result in experiment [4] was inactive.

With `CC(c1ccccc1C(O)(c1ccccc1)c1ccccc1)N(C)C` (stereo not given), the result in experiment [1], in experiment [2], in experiment [3] and in experiment [4] was inactive.

As to `O=C(Cn1c(=O)c2c(ncn2Cc2ccccc2)n(Cc2ccccc2)c1=O)N1CCc2ccccc21`, the outcome in experiment [1], in experiment [2], in experiment [3] and in experiment [4] was inactive.

As for `CCN(Cc1cc2cc(OC)ccc2[nH]c1=O)C(=O)c1ccncc1`, the outcome in experiment [1], in experiment [2], in experiment [3] and in experiment [4] was inactive.

Regarding `O=C(COc1ccc2ccccc2c1)NNC(=O)[C@@H]1CCCC[C@@H]1C(=O)O`, the result in experiment [1], in experiment [2], in experiment [3] and in experiment [4] was inactive.

Turning to `O=c1c(O)c(-c2cccs2)oc2ccccc12`, the activation in experiment [1] was 290% (active). Further, the values for the potentiation in experiment [2] and in experiment [3] were 115% (active) and 289% (active), respectively. Also, the result in experiment [4] was inactive.

Regarding `C=CCn1c(N)c(C(=O)Nc2ccc(C)cc2)sc1=S`, the result in experiment [1], in experiment [2], in experiment [3] and in experiment [4] was inactive.
